Bioassay records deposited in PubChem by The Scripps Research Institute Molecular Screening Center.
The list is not random: actives were taken first. Their share in the collection is about 2.3%.
TAAR1 ag: human TAAR1 agonists, primary screen, Fluo-8 calcium fluorescence, CHO RD-HGA16 cells | activation, % at 3 µM | Trace amine-associated receptor 1 (Homo sapiens), Q96RJ0 | vehicle wells 0%, saturating PEA agonist 100% | 360,000 tested, 0.99% active;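 active means activation above the mean activation of all test compounds in the run plus 3 SD, cut at about 38% in these data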
Target sequence (Q96RJ0 whole entry, looked up): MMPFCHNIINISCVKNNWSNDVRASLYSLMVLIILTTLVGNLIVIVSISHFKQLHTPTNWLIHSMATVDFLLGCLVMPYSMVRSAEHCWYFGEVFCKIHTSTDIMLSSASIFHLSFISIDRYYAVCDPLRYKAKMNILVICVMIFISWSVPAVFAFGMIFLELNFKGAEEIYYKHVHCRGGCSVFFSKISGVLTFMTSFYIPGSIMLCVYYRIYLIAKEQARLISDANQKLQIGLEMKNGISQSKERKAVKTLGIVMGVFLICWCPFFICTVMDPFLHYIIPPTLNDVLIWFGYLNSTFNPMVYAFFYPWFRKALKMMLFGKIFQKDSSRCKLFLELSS
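test system = CHO RD-HGA16 cells carrying human TAAR1 plus Gα16 | schedule = 17-24 h seeding, 75 min 37 °C dye, 30 min RT | compound dosing = 3 µM single concentration | control set = DMSO and PEA EC100 | replicates = n 1 | signal = Fluo-8 fluorescence, 5 s baseline then 140 s kinetic read | measure = percent activation vs PEA EC100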
OXTR potentiator: human OXTR potentiators, primary screen, fluorescence, CHO-OTR cells, Fluo-8 calcium. Oxytocin receptor (Homo sapiens), P30559. activation, % at 3 µM. Fluo-8 calcium fluorescence, potentiator mode; 0% = oxytocin EC15, 100% = EC100. 320,000 tested, 0.061% active;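 active means activation above that plate's cutoff, the mean activation of tested compounds plus 3 SD, cut at about 6.6% in these data, passing the limit was not always enough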;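 further: 100% uses oxytocin at 75 nM as the full agonist control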
Target sequence (P30559 whole entry, looked up): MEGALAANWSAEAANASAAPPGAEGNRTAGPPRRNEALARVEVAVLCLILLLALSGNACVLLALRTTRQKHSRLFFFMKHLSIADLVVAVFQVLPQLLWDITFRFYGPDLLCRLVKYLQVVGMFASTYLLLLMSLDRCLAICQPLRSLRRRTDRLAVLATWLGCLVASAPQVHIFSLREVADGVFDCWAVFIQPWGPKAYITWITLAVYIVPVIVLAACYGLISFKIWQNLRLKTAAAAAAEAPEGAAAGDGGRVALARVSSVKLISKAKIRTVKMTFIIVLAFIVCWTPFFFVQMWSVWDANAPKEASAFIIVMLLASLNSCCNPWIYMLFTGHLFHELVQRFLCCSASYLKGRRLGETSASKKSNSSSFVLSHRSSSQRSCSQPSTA
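Assay system: CHO-OTR cells, human receptor / Also added: oxytocin at about EC15, sub-maximal agonist stimulus / Dosing: single dose, 3.0 µM nominal final compound concentration / Incubation: 6 min pre-incubation, 100 s read / Technique: Fluo-8 calcium dye fluorescence / Read-out: % activation vs EC15 and EC100 oxytocin / Benchmarks: EC15 oxytocin low, 75 nM oxytocin high / Replicates: singlicate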
TAAR1 antag: human TAAR1 antagonists, primary screen, Fluo-8 calcium fluorescence, CHO RD-HGA16 cells | 360,000 tested, 1.5% active | Trace amine-associated receptor 1 (Homo sapiens), Q96RJ0 | antagonist | inhibition, % at 3 µM;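 active means inhibition above a per-plate cutoff, the mean inhibition of test compounds on that plate plus 3 SD, cut at about 49% in these data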;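 further: 0% = DMSO plus EC80 beta-PEA response and 100% = DMSO alone without agonist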
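Assay system: RD-HGA16 CHO cells with stable hTAAR1 and Gα16 / Reagent: EC80 β-phenethylamine stimulus / Doses: 3 µM, single point / Timing: dye loading 75 min at 37 °C, then 30 min room temperature / Measured by: Fluo-8 intracellular calcium dye fluorescence, real-time kinetic reads / Controls: vehicle wells and EC80 agonist wells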
OXTR agonist: human OXTR agonists, primary screen, fluorescence, CHO-OTR cells, Fluo-8 calcium. Fluo-8 calcium fluorescence; normalized: DMSO 0%, oxytocin 100%. 320,000 tested, 0.32% active. activation, % at 3 µM. Oxytocin receptor (Homo sapiens), P30559;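 active means activation above the mean of all tested compounds plus 3 SD, cutoff set per screening run, cut at about 20% in these data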;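 further: peak over basal fluorescence ratio from a 100 s FLIPR kinetic read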
V1aR counter: agonists of human V1a receptor, primary screen, counter-screen for OXTR agonist project, fluorescence, CHO-V1R cells. Vasopressin V1a receptor (Homo sapiens), P37288. Fluo-8 calcium fluorescence, agonist mode; 0% DMSO, 100% 3 nM vasopressin. activation, % at 3 µM. 320,000 tested, 0.25% active;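 active means activation above the mean activation of all tested compounds plus 3 SD, per screening run, cut at about 20% in these data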;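 further: signal is peak over basal fluorescence ratio across a 100 second FLIPR read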
TAAR1 nonsel count: nonselective antagonists in TAAR1 counter-screen cells, counter-screen for hTAAR1 antagonist project, cell-based, fluorescence, calcium | shares compounds with TAAR1 antag | counterscreen cell line, antagonist mode | inhibition, % at 3 µM | 2,400 tested, 77% active | AID 651780, 2012; in the data active means inhibition above about 22%;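 further: CHO-Ga16 host cells stimulated with ATP at an EC80 level; 0% = agonist EC80 plus vehicle and 100% = vehicle without agonist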
TAAR1 ant conf: human TAAR1 antagonists, retest of hits, confirmation, cell-based, fluorescence; inhibition, % at 3 µM; 2,400 tested, 40% active; TAAR1-expressing cells, fluorescence antagonist read-out; shares compounds with TAAR1 antag; in the data active means inhibition above about 49%;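 further: CHO-Ga16 host cells challenged with agonist PEA near its EC80; 0% = agonist at EC80 plus vehicle and 100% = vehicle with no agonist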
Ga16 nonsel ag: calcium activation in Ga16-expressing cells, counter-screen for TAAR1 antagonist project, cell-based, fluorescence; shares compounds with TAAR1 antag; agonist counterscreen; activation, % at 3 µM; 2,400 tested, 18% active; AID 651953, 2012; in the data active means activation above about 12%;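 further: 0% = vehicle wells and 100% = saturating stimulus response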
TAAR1 ag count: TAAR1 activation by candidate antagonists – cell-based, fluorescence, counter-screen for TAAR1 antagonist project; shares compounds with TAAR1 antag; hTAAR1 cell line, agonist mode; activation, % at 3 µM; 2,400 tested, 2% active; AID 651955, 2012; in the data active means activation above about 37%;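 further: CHO cells stably expressing TAAR1 with calcium dye readout; 0% = DMSO vehicle and 100% = full agonist response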
Active calls of the source: *; x = no result given.

SMILES | TAAR1 ag | OXTR potentiator | TAAR1 antag | OXTR agonist | V1aR counter | TAAR1 nonsel count | TAAR1 ant conf | Ga16 nonsel ag | TAAR1 ag count
CCc1ccc([C@@H]2CC(=O)[C@@H]3CN(S(=O)(=O)c4ccc(Cl)cc4)[C@H](c4ccc(C)cc4)C[C@@H]3N2S(=O)(=O)c2ccc(C)cc2)cc1 | 0.1 | x | -4.5 | x | x | x | x | x | x
O=C(NCCc1ccccc1)c1cccc(NC(=O)C2CC2)c1 | 0.3 | x | 9.6 | x | x | x | x | x | x
COc1cc(/C=C/c2nc(-c3ccccc3O)n[nH]2)cc(OC)c1OC | 3.2 | -4.6 | 72.4* | 0.5 | 3.1 | 21.9* | 50.6* | 5.7 | 3.6
CN(CC(=O)Nc1cccc(F)c1)CC(=O)Nc1ccccc1[N+](=O)[O-] | 5.8 | -9.3 | 7.3 | 13.5 | 9.9 | x | x | x | x
COc1ccccc1CN(C(=O)CNC(=O)c1ccco1)C(C(=O)NCC1CCCO1)c1ccccc1 (configuration not stated) | 16.7 | -5.9 | 68.4* | 4.6 | 4.2 | 31.6* | 47.1 | 7.8 | 10.2
O=C(COC(=O)c1ccccc1SCC(=O)N1CCCC1)Nc1ccccc1 | 4.5 | -17.2 | 18.4 | 2.5 | 4.9 | x | x | x | x
CCCCNc1c(-c2ccc(OC)c(Sc3ccc(OC)cc3)c2)nc2cnccn12 | 10.8 | -2.9 | 74.7* | -0.8 | 1.3 | 23.1* | 57.0* | 3.8 | 8.5
C[C@@H]1ON(C)[C@H]2C[C@H]3c4[nH]c5c(-c6ccc7c(c6)OCO7)cccc5c4CCN3C(=O)[C@@H]12 | 8.7 | x | 61.9* | x | x | 27.3* | 44.7 | 7.0 | 4.6
O=C(N/N=C/c1cccnc1)c1cccc(NC(=O)c2ccccc2Cl)c1 | 5.7 | -4.5 | 5.9 | -0.4 | 0.2 | x | x | x | x
COc1ccc2nc(NC(=O)C3CCN(S(=O)(=O)c4cccc5nsnc45)CC3)sc2c1 | 21.9 | -8.5 | 61.3* | 9.5 | 8.3 | 34.0* | 55.6* | 11.4 | 11.1
FC(F)(F)c1ccc(Cl)c(CN2CCN(c3ncc(Cc4ccccc4)cn3)CC2)c1 | -0.6 | x | -29.0 | x | x | x | x | x | x
COc1cc2cnc(-c3ccccc3)c(-c3cccc(C(F)(F)F)c3)c2cc1OC | 9.2 | -8.0 | 50.7* | -0.9 | -0.6 | 14.6 | 18.6 | 1.7 | 1.6
C=C(C)C(O)CC/C(C)=C/Cc1c(O)ccc(C(=O)/C=C/c2ccc(O)cc2)c1O (configuration not stated) | 9.0 | -9.7 | 69.6* | 4.3 | 1.9 | 28.5* | 29.1 | 6.7 | 7.2
Cc1cccc(NC(=O)c2nc[nH]c2C(=O)NCCCCCNC(=O)OC(C)(C)C)c1 | 14.6 | -3.0 | 55.9* | -0.7 | -0.3 | 19.3 | 37.8 | 5.2 | 12.3
CCN(CC)P(=O)(c1ccccc1)c1c(C)nc2ccccn12 (configuration not stated) | -1.9 | -6.0 | -1.4 | 0.6 | -0.6 | x | x | x | x
CN(CC(=O)Nc1cc([N+](=O)[O-])ccc1Cl)Cc1ccc(Br)cc1 | 3.7 | -5.5 | 11.3 | -2.7 | 0.3 | x | x | x | x
O=C(Nc1cccc(/C=C/c2ccccn2)c1)c1ccc(-n2cncn2)c([N+](=O)[O-])c1 | 20.6 | -6.6 | 72.6* | 0.7 | 8.0 | 40.2* | 60.9* | 13.9* | 13.1
Cn1c(C(=O)Nc2ccc3c(c2)OCCO3)cc2c(=O)n(C)c3ccccc3c21 | 3.4 | -8.0 | 51.7* | -0.9 | 4.1 | 10.0 | 34.8 | 7.9 | 12.5
O=C(Nc1ccc(F)cc1)c1oc2ccccc2c1NC(=O)C1CC1 | -4.7 | 1.3 | -12.1 | -0.8 | -0.6 | x | x | x | x
COc1ccc(CCNC(=O)c2ccc3c(c2)N(Cc2ccccc2)CCS3)cc1OC | 4.6 | -5.2 | 80.1* | -3.0 | -0.8 | 39.5* | 61.6* | 5.8 | 3.0
COc1ccc(C(CCNCc2ccccc2)c2ccc(F)cc2)cc1 (configuration not stated) | 24.6 | -6.1 | 19.5 | 7.5 | 3.0 | x | x | x | x
C=CC[C@@H](CC(=O)N[C@H](CO)Cc1ccccc1)C(=O)N[C@H](COC(=O)[C@@H](CC=C)Cc1ccc(F)cc1)Cc1c[nH]c2ccccc12 | 28.2 | -9.6 | 85.8* | 2.6 | 2.9 | 38.1* | 51.5* | 5.3 | 15.3
Cc1ccc(-c2nc(CS(=O)CC(=O)N3CCN(c4ccccc4)CC3)c(C)o2)cc1 (configuration not stated) | 1.5 | -8.8 | -8.8 | 4.1 | 4.3 | x | x | x | x
CC(C)c1nc2scc(-c3ccc(Cl)cc3)c2c(=O)n1N | 3.4 | -5.5 | 65.6* | 6.9 | 1.2 | 31.6* | 39.2 | 5.8 | 0.3
C[C@H](O)[C@@H]1C(=O)N2CCc3c([nH]c4c(-c5ccc6c(c5)OCO6)cccc34)[C@@H]2C[C@@H]1N(C)C(=O)Nc1ccccc1 | 4.2 | x | 24.5 | x | x | x | x | x | x
SMILES | TAAR1 ag | OXTR potentiator | TAAR1 antag | OXTR agonist | V1aR counter | TAAR1 nonsel count | TAAR1 ant conf | Ga16 nonsel ag | TAAR1 ag count
c1ccc(-c2c(-c3ccccc3)n(Cc3ccco3)c3ncnc(NCCCn4ccnc4)c23)cc1 | 26.6 | -12.5 | 60.5* | -0.7 | 1.4 | 25.4* | 34.3 | 22.2* | 39.8*
C[C@H](NC(=O)c1[nH]cnc1C(=O)Nc1ccc(CNC(=O)OC(C)(C)C)cc1)C(=O)OCc1ccccc1 | 14.3 | -13.1 | 66.9* | -0.9 | 1.2 | 34.3* | 52.0* | 4.7 | 9.1
Cc1ccc(CCNC(=O)C2CCCN(c3nc4ccccc4o3)C2)cc1 (configuration not stated) | 12.4 | -4.0 | 49.5* | -1.6 | 0.6 | 23.4* | 30.5 | 4.2 | 1.3
Cc1ccccc1NC(=O)N(C)[C@H]1C[C@H]2c3[nH]c4c(-c5ccccc5)cccc4c3CCN2C(=O)[C@H]1[C@H](C)O | 15.8 | x | 56.7* | x | x | 29.0* | 34.5 | 5.9 | 4.3
C=CC[C@@H](CC(=O)N(CCO)Cc1ccccc1)C(=O)NC[C@H](OC(=O)[C@@H](CC=C)Cc1ccc(F)cc1)c1ccccc1 | 20.2 | -9.3 | 89.3* | 2.6 | 4.2 | 36.0* | 63.2* | 9.3 | 10.3
COc1ccc(S(=O)(=O)Nc2ccccc2C(=O)Nc2nc(-c3ccc(F)cc3)cs2)cc1OC | 9.3 | -16.1 | 90.5* | 16.1 | 10.7 | 51.8* | 61.2* | 9.3 | 4.5
O=C1NC[C@@H](CCCCN2CCN(CCc3ccccc3)C(=O)C2=O)N(Cc2ccccc2)C1=O | 0.5 | x | 6.2 | x | x | x | x | x | x
Cc1ccccc1-c1cc(C(=O)NCc2cccc(Br)c2)n(CC2CC(c3cccnc3)=NO2)n1 (configuration not stated) | 11.1 | -2.7 | 69.3* | -0.4 | 0.7 | 25.9* | 38.1 | 7.3 | 9.2
O=C(Nc1ccccc1N1CCOCC1)c1cc(-c2ccncc2)nc2ccccc12 | 16.2 | 1.2 | 63.4* | -1.3 | -0.5 | 27.1* | 43.6 | 7.9 | 8.5
